ChEMBL document CHEMBL4680074, “Structure and Property Guided Design in the Identification of PRMT5 Tool Compound EPZ015666” (ACS Med Chem Lett, 2016)

Legend:
PRMT5/MEP50 complex = PRMT5/MEP50 complex (Homo sapiens, UniProt O14744); experiment: Inhibition of human full length FLAG-tagged PRMT5/human His6-tagged MEP50 expressed in baculovirus-infected Sf9 cells assessed as reduction in tritium incorporation into peptide substrate using human Histone H4 (1 to 15 residues) and [3H]SAM as substrate preincubated with enzyme and H4 for 30 mins followed by [3H]SAM addition and measured after 120 mins by radioactive flashplate assay
PRMT5/MEP50 complex, sequence (O14744 whole entry, the tested form may be a part): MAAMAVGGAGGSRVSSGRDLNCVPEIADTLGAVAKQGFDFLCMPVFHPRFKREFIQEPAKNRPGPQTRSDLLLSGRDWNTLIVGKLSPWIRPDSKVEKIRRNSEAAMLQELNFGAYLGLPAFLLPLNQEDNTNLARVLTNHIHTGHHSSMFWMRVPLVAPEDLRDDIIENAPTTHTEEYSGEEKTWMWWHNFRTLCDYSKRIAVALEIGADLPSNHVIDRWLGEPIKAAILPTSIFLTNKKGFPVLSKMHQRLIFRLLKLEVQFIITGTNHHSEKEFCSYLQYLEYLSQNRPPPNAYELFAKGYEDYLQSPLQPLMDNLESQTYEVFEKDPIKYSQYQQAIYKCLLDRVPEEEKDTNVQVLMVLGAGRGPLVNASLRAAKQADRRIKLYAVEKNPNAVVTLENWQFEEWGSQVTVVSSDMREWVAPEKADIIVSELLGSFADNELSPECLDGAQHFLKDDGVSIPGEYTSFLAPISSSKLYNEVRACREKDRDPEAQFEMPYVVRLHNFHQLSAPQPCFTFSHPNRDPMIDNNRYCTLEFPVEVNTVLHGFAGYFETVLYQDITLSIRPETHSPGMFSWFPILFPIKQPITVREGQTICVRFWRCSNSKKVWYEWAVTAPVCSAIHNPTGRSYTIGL
PRMT5/MEP50 complex, sequence (Q9BQA1 whole entry, further chain, the tested form may be a part): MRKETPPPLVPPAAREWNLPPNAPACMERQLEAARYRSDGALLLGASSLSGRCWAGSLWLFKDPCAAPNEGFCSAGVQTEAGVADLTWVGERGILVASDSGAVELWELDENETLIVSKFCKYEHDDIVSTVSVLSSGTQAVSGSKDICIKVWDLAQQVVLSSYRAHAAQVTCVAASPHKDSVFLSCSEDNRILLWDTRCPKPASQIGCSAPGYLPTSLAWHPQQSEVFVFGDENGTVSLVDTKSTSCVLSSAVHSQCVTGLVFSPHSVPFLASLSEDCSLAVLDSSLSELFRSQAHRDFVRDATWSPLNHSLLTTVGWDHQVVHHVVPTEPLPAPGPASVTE

[1] = target: Protein arginine N-methyltransferase 5 (Homo sapiens, UniProt O14744); experiment: Inhibition of PRMT5 in human Z138 cells assessed as reduction in symmetrical dimethylation of arginine containing substrate using SmD3 as substrate incubated for 4 days by In-cell western assay; assay type: cell-based
Protein arginine N-methyltransferase 5, sequence (O14744 whole entry): as the sequence (O14744 whole entry, the tested form may be a part) above

Z-138 = experiment: Antiproliferative activity against human Z138 cells incubated for 5 days by cell titer-glo assay; assay type: functional, cell-based; details: Z-138, 120 h
[2] = Protein binding in CD-1 mouse plasma; assay type: ADME, cell-free; details: read-out: PPB (converted)
[3] = Time during which unbound drug concentration exceeds IC90 for inhibition of PRMT5 in human Z138 cells in CD-1 mouse at 100 mg/kg, po; assay type: organism-based; details: in vivo
In short: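 Male CD-1 mice received single oral doses of 10 and 100 mg/kg, and plasma concentration was profiled over time. Unbound concentration was compared with the cellular methyl-mark IC90 after correction for plasma protein binding in mouse plasma. The value is the time this unbound level stayed at or above that IC90.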

Compound	IC50 (PRMT5/MEP50 complex)	IC50 [1]	IC50 (Z-138)	fraction unbound [2]	Time [3]
OC(COc1cccc(CNC2CCCC2)c1)CN1CCc2ccccc2C1 (stereo not given)	326 nM	–	–	–	–
OC(COc1cccc(CNC2CCCC2)c1)CN1Cc2ccccc2C1 (stereo not given)	7450 nM	–	–	–	–
Cn1cnc2ccc(-c3ccnc(NCC(O)CN4CCc5ccccc5C4)c3)cc21 (stereo not given)	33 nM	180 nM	2100 nM	–	–
O=C(NC[C@@H](O)CN1CCc2ccccc2C1)c1cccc(-c2ccccn2)c1	95 nM	406 nM	18700 nM	–	–
O=C(NC[C@H](O)CN1CCc2ccccc2C1)c1cccc(NC2CCOCC2)c1	18 nM	13 nM	384 nM	–	–
O=C(COc1cccc2cccnc12)NC[C@@H](O)CN1CCc2ccccc2C1	11 nM	16 nM	451 nM	–	–
O=C(COc1cccc2cccnc12)NC[C@H](O)CN1CCc2ccccc2C1	144 nM	327 nM	12600 nM	–	–
O=C(NC[C@H](O)CN1CCc2ccccc2C1)c1cccc(-c2ccccn2)c1	13 nM	32 nM	890 nM	–	–
Cn1cnc2ccc(-c3cccc(OCC(O)CN4CCc5ccccc5C4)c3)cc21 (stereo not given)	73 nM	435 nM	4260 nM	–	–
COc1cc2c(cc1OC)CN(CC(O)COc1cccc(CNC3CCCC3)c1)CC2 (stereo not given)	> 50000 nM	–	–	–	–
O=C(NC[C@H](O)CN1CCc2ccccc2C1)c1cc(NC2COC2)ncn1	–	–	–	0.7	12 h
O=C(NC[C@H](O)CN1CCc2ccccc2C1)c1ccnc(NC2CCC2)c1	–	–	62 nM	–	–
CN(Cc1ccccc1)CC(O)COc1cccc(CNC2CCCC2)c1 (stereo not given)	26800 nM	–	–	–	–
OC(COc1cccc(CNC2CCCC2)c1)CN1CCc2ccncc2C1 (stereo not given)	> 50000 nM	–	–	–	–
O=C(COc1cccc2cccnc12)NCC(O)CN1CCc2ccccc2C1 (racemic)	23 nM	36 nM	428 nM	–	–
O=C(NCC(O)CN1CCc2ccccc2C1)c1cccc(-c2ccccn2)c1 (racemic)	13 nM	37 nM	1680 nM	–	–
